According to ChEMBL document CHEMBL1154078, “Synthesis of novel purine nucleosides towards a selective inhibition of human butyrylcholinesterase” (Bioorg Med Chem, 2009):
The source made the active and inactive calls. No cut-off for these calls is given here.

Assays:
Cholinesterase [1] = target: T1, Cholinesterase (Homo sapiens, UniProt P06276); test: Inhibition of BChE in human serum assessed as hydrolysis of butyrylthiocholine at 100 ug/mL by Ellman's method; type: cell-free
How it was run: (§1)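 Human serum BChE (0.44 U/mL solution) in 0.1 M phosphate buffer pH 8.0 with S-butyrylthiocholine iodide and DTNB. Absorbance at 410 nm followed kinetically for 4 min at 30 °C, at least four replicates. Inhibition % = 100 − 100·V/V_max, where V_max comes from blanks without inhibitor; one-sided t-test. IC50 obtained by non-linear regression of the dose–response, given as mean ± SEM.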

[2] = target: T2, Acetylcholinesterase (Bos taurus) (UniProt P23795); test: Inhibition of AChE in bovine erythrocytes assessed as hydrolysis of acetylthiocholine by Ellman's method
T2 sequence (whole entry): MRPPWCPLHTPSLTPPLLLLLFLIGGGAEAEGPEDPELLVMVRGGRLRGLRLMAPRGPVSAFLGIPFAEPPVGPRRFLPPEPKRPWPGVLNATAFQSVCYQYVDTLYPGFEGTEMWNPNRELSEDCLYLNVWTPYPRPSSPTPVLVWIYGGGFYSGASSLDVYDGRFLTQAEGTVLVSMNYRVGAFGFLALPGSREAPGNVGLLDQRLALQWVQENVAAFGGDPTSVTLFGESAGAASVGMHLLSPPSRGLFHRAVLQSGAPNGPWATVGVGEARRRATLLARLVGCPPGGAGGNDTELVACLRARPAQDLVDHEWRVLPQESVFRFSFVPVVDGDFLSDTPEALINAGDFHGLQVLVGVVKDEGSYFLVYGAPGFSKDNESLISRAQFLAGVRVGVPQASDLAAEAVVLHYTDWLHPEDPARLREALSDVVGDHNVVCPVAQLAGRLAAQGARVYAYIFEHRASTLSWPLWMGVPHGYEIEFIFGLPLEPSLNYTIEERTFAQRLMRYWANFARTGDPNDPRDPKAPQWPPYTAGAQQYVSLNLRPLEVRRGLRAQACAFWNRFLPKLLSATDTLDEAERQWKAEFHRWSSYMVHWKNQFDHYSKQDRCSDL
How it was run: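 Bovine erythrocyte AChE (1.32 U/mL solution) in 0.1 M phosphate buffer pH 8.0 with acetylthiocholine iodide and DTNB. Yellow product read kinetically at 410 nm for 4 min at 30 °C. Rates compared with no-inhibitor V_max; inhibition % = 100 − 100·V/V_max. At least four replicates. One-sided t-test against 0% inhibition.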

Cholinesterase [3] = target: T1, Cholinesterase; test: Inhibition of BChE in human serum assessed as hydrolysis of butyrylthiocholine by Ellman's method; type: cell-free
How it was run: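 Human serum BChE (0.44 U/mL solution) in 0.1 M phosphate buffer pH 8.0 with S-butyrylthiocholine iodide and DTNB. Absorbance at 410 nm followed kinetically for 4 min at 30 °C, at least four replicates. IC50 obtained by non-linear regression of the dose–response, given as mean ± SEM.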

Cholinesterase [4] = target: T1, Cholinesterase; test: Inhibition of BChE in human serum assessed as hydrolysis of butyrylthiocholine at 10 ug/mL by Ellman's method; how it was run: as §1
Cholinesterase [5] = target: T1, Cholinesterase; test: Inhibition of BChE in human serum assessed as hydrolysis of butyrylthiocholine at 1 ug/mL by Ellman's method; type: cell-free; how it was run: as §1
Cholinesterase [6] = target: T1, Cholinesterase; test: Inhibition of BChE in human serum assessed as hydrolysis of butyrylthiocholine at 0.1 ug/mL by Ellman's method; how it was run: as §1
[7] = Cytotoxicity against human A549 cells assessed as cell viability at 100 ug/mL after 24 hrs by MTT assay relative to control; type: cell-based; conditions: read-out: Activity
How it was run: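 A549 cells seeded, allowed to attach 24 h, then exposed to compound for 24 h; hydrogen peroxide positive control, solvent negative control. MTT added at 48 h of culture (final 0.5 mg/mL), 3 h incubation, cells washed twice, formazan dissolved in DMSO with 20 min shaking at room temperature; viable, metabolically active cells quantified.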

[8] = Cytotoxicity against human A549 cells assessed as cell viability at 2000 ug/mL after 24 hrs by MTT assay relative to control; type: cell-based; conditions: read-out: Activity
How it was run: (§2)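 A549 cells seeded, left 24 h to attach, then exposed to compound for 24 h. Hydrogen peroxide served as positive control and pure solvent as negative control. At 48 h of culture, MTT added to a final concentration of 0.5 mg/mL and incubated 3 h. Medium removed, cells washed twice, formazan dissolved in DMSO with shaking for 20 min at room temperature.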

[9] = Cytotoxicity against human A549 cells assessed as cell viability at 200 ug/mL after 24 hrs by MTT assay relative to control; type: cell-based; conditions: read-out: Activity; how it was run: as §2
[10] = Cytotoxicity against human A549 cells assessed as cell viability at 20 ug/mL after 24 hrs by MTT assay relative to control; type: cell-based; conditions: read-out: Activity; how it was run: as §2
[11] = Cytotoxicity against human A549 cells assessed as cell viability at 2 ug/mL after 24 hrs by MTT assay relative to control; type: cell-based; conditions: read-out: Activity; how it was run: as §2
[12] = Cytotoxicity against human A549 cells assessed as cell viability at 0.2 ug/mL after 24 hrs by MTT assay relative to control; type: cell-based; conditions: read-out: Activity; how it was run: as §2
Cholinesterase [13] = target: T1, Cholinesterase; test: Inhibition of BChE in human serum assessed as hydrolysis of butyrylthiocholine at 0.01 ug/mL by Ellman's method; type: cell-free; how it was run: as §1

T1 sequence (P06276 whole entry): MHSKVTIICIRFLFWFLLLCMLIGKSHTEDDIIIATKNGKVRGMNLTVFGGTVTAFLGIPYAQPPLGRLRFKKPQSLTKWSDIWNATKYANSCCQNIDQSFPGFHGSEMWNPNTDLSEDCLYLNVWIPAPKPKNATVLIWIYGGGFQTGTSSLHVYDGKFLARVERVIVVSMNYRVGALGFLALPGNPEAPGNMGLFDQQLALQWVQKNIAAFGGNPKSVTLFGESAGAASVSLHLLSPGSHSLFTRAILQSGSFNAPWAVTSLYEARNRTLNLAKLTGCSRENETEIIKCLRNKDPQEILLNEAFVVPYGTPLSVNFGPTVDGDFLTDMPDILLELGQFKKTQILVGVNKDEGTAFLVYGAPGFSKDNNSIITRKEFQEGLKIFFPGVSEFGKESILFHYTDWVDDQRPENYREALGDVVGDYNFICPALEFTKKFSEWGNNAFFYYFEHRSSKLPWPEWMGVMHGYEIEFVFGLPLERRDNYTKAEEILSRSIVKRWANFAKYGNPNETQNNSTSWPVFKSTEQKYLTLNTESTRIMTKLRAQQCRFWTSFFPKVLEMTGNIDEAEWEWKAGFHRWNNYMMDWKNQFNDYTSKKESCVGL

Row | SMILES | inhibition (Cholinesterase [1]) | inhibition [2] | IC50 (Cholinesterase [3]) | inhibition (Cholinesterase [4]) | inhibition (Cholinesterase [5]) | inhibition (Cholinesterase [6]) | viability at 24 h, 100 ug/mL [7] | viability at 24 h, 2000 ug/mL [8] | viability at 24 h, 200 ug/mL [9] | viability at 24 h, 20 ug/mL [10] | viability at 24 h, 2 ug/mL [11] | viability at 24 h, 0.2 ug/mL [12] | inhibition (Cholinesterase [13])
1 | CO[C@H]1O[C@H](COC(=O)c2ccccc2)[C@@H](OC(=O)c2ccccc2)[C@@]2(OC(=O)c3ccccc3)[C@@H](OC(=O)c3ccccc3)CO[C@@H]12 | 7% | inactive | – | – | – | – | – | – | – | – | – | – | –
2 | CO[C@H]1O[C@H](CO)[C@@H](OCc2ccccc2)[C@@]2(OCc3ccccc3)[C@@H](OCc3ccccc3)CO[C@@H]12 | 60% | inactive | 148 µM | < 5% | – | – | – | – | – | – | – | – | –
3 | C=C[C@@H](O)[C@@H]1O[C@H](OC)[C@@H]2OC[C@H](OCc3ccccc3)[C@]2(OCc2ccccc2)[C@@H]1OCc1ccccc1 | 73% | inactive | 50 µM | 23% | – | – | – | – | – | – | – | – | –
4 | CCN(C)C(=O)Oc1cccc([C@H](C)N(C)C)c1 [RIVASTIGMINE] | 100% | inactive | – | 100% | 100% | 76% | 89% | – | – | – | – | – | –
5 | COC(=O)[C@H](N=[N+]=[N-])[C@@H]1O[C@@H](n2cnc3nc(NC(C)=O)nc(Cl)c32)[C@@H]2OC[C@H](OCc3ccccc3)[C@]2(OCc2ccccc2)[C@@H]1OCc1ccccc1 | – | inactive | – | – | – | – | – | 21.3% | 52.3% | 69.3% | 99.9% | 103% | –
6 | CO[C@H]1O[C@@H]([C@@H](N=[N+]=[N-])C(=O)OCc2ccccc2)[C@@H](OCc2ccccc2)[C@@]2(OCc3ccccc3)[C@@H](OCc3ccccc3)CO[C@@H]12 | 98% | inactive | 13.4 µM | 73% | 14% | – | – | 16% | 64.2% | 63.6% | 76.2% | 90.5% | –
7 | CC(=O)Nc1nc(Cl)c2c(ncn2[C@@H]2O[C@@H]([C@@H](N=[N+]=[N-])C(=O)OCc3ccccc3)[C@@H](OCc3ccccc3)[C@@]3(OCc4ccccc4)[C@@H](OCc4ccccc4)CO[C@@H]23)n1 | 91% | inactive | 0.14 µM | 79% | 77% | 63% | – | – | – | – | – | – | 10%
8 | COC(=O)[C@@H](N=[N+]=[N-])[C@@H]1O[C@@H](n2cnc3nc(NC(C)=O)nc(Cl)c32)[C@@H]2OC[C@H](OCc3ccccc3)[C@]2(OCc2ccccc2)[C@@H]1OCc1ccccc1 | – | inactive | – | – | – | – | – | 15.1% | 19.5% | 40.8% | 77.7% | 103% | –
9 | CO[C@H]1O[C@H](CO)[C@@H](O)[C@@]2(O)[C@@H](O)CO[C@@H]12 | < 5% | inactive | – | – | – | – | – | – | – | – | – | – | –
10 | CC(=O)Nc1nc(Cl)c2c(ncn2[C@@H]2O[C@@H]([C@H](N=[N+]=[N-])C(=O)OCc3ccccc3)[C@@H](OCc3ccccc3)[C@@]3(OCc4ccccc4)[C@@H](OCc4ccccc4)CO[C@@H]23)n1 | 81% | inactive | 22 µM | 34% | 9% | – | – | 7.32% | 51.3% | 46.9% | 82.2% | 88.5% | –
11 | CO[C@H]1O[C@@H]([C@@H](O)C(=O)OCc2ccccc2)[C@@H](OCc2ccccc2)[C@@]2(OCc3ccccc3)[C@@H](OCc3ccccc3)CO[C@@H]12 | 95% | inactive | 16.1 µM | 56% | 7% | – | – | 36% | 63.6% | 67.2% | 81.6% | 91.9% | –
12 | CC(=O)Nc1nc(Cl)c2c(ncn2[C@@H]2O[C@H](COC(C)=O)[C@@H](OCc3ccccc3)[C@@]3(OCc4ccccc4)[C@@H](OCc4ccccc4)CO[C@@H]23)n1 | 84% | inactive | 0.76 µM | 85% | 70% | 20% | – | – | – | – | – | – | –
13 | C=C[C@H](O)[C@@H]1O[C@H](OC)[C@@H]2OC[C@H](OCc3ccccc3)[C@]2(OCc2ccccc2)[C@@H]1OCc1ccccc1 | 76% | inactive | 31 µM | 54% | 4% | – | – | – | – | – | – | – | –
14 | CC(=O)Nc1nc(Cl)c2ncn([C@@H]3O[C@H](COC(C)=O)[C@@H](OCc4ccccc4)[C@@]4(OCc5ccccc5)[C@@H](OCc5ccccc5)CO[C@@H]34)c2n1 | 48% | inactive | – | 11% | – | – | – | – | – | – | – | – | –
15 | CO[C@H]1O[C@@H]([C@H](N=[N+]=[N-])C(=O)OCc2ccccc2)[C@@H](OCc2ccccc2)[C@@]2(OCc3ccccc3)[C@@H](OCc3ccccc3)CO[C@@H]12 | 91% | inactive | 4.2 µM | 64% | 36% | 15% | – | 25% | 47.9% | 73.9% | 71.2% | 90.2% | –
16 | CO[C@H]1O[C@@H]([C@H](O)C(=O)OCc2ccccc2)[C@@H](OCc2ccccc2)[C@@]2(OCc3ccccc3)[C@@H](OCc3ccccc3)CO[C@@H]12 | 55% | inactive | 133 µM | 8% | – | – | – | – | – | – | – | – | –
17 | CO[C@H]1O[C@H](COC(C)=O)[C@@H](OC(C)=O)[C@@]2(OC(C)=O)[C@@H](OC(C)=O)CO[C@@H]12 | < 5% | inactive | – | – | – | – | – | – | – | – | – | – | –
